{"source": "ChEMBL document CHEMBL5338714", "about": "“Design, synthesis and biological evaluation of biphenyl-benzamides as potent FtsZ inhibitors” (Eur J Med Chem, 2022)", "key": {"[1]": {"system": "Bacillus subtilis", "assay": "Antibacterial activity against Bacillus subtilis 618 assessed as bacterial growth inhibition incubated for 18 hrs by CLSI based broth microdilution method", "type": "functional", "procedure,_shortened": "(§1)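 CLSI broth microdilution. Log-phase bacteria in Mueller Hinton broth added to 2-fold serial dilutions spanning 128 to 0.25 or 2 to 0.004 µg/mL. Incubated aerobically for 18 h at 37 °C, then OD600 read. MIC is the lowest concentration giving ≥90% growth inhibition; three independent assays.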"}, "[2]": {"system": "Bacillus subtilis", "assay": "Antibacterial activity against Bacillus subtilis BS01 assessed as bacterial growth inhibition incubated for 18 hrs by CLSI based broth microdilution method", "type": "functional", "procedure,_shortened": "as §1"}, "[3]": {"system": "Staphylococcus aureus", "assay": "Antibacterial activity against ampicillin-resistant Staphylococcus aureus 669 assessed as bacterial growth inhibition incubated for 18 hrs by CLSI based broth microdilution method", "type": "functional", "procedure,_shortened": "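Broth microdilution to CLSI guidelines. Log-phase bacteria grown in Mueller Hinton broth, diluted, then exposed to 2-fold serial dilutions of compound (128 to 0.25 µg/mL or 2 to 0.004 µg/mL). Incubated aerobically 18 h at 37 °C. Growth read as OD600. MIC = lowest concentration giving ≥90% growth inhibition. Three independent assays.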"}, "[4]": {"system": "Staphylococcus aureus", "assay": "Selectivity ratio of MBC for Staphylococcus aureus ATCC25923 to MIC for Staphylococcus aureus ATCC25923", "type": "functional", "procedure,_shortened": "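After 24 h of broth microdilution, 5 µL from clear wells plated on LB agar and incubated aerobically for 24 h at 37 °C. MBC is the lowest concentration with no colonies. Ratio is MBC over MIC, with ≤4 taken as bactericidal and >4 as bacteriostatic.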"}, "[5]": {"system": "Bacillus subtilis", "assay": "Bactericidal activity against Bacillus subtilis ATCC9372 incubated for 24 hrs by broth microdilution method", "type": "functional", "procedure,_shortened": "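MBC from the broth microdilution plates (MHB, 2-fold dilutions). After 24 h, 5 µL aliquots from clear wells were plated on LB agar and incubated aerobically 24 h at 37 °C, then colonies counted. MBC = lowest concentration with no colonies.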"}, "[6]": {"system": "Staphylococcus aureus", "assay": "Induction of resistance in Staphylococcus aureus ATCC29213 assessed as fold increase in MIC at 0.5 times MIC after 18 passages incubated for 24 hrs by resistance development assay", "type": "functional", "procedure,_shortened": "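Serial passage of S. aureus ATCC29213. Initial MIC was found by broth microdilution. Bacteria from the 0.5 × MIC tubes (duplicate) were diluted to about 5 × 10^5 CFU/mL and re-exposed to compound for 24 h at 35 °C, then fold increase in MIC was determined. Repeated for 18 passages, with norfloxacin as comparator.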"}, "[7]": {"target": "T1, Cell division protein FtsZ (Staphylococcus aureus) (UniProt P0A031)", "T1 sequence (whole entry)": "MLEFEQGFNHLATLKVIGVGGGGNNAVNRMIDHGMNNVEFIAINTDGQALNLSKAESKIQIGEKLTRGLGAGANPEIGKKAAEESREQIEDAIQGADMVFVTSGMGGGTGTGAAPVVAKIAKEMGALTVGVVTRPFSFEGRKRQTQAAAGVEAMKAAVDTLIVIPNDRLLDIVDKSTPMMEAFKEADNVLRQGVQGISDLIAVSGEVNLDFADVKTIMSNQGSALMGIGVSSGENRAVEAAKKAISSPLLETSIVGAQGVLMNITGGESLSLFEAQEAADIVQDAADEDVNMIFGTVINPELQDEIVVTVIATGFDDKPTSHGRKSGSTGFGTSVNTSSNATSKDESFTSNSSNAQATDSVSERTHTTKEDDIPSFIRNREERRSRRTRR", "assay": "Inhibition of recombinant Staphylococcus aureus FtsZ assessed as FtsZ polymerization at 10 ug/ml preincubated for 10 mins followed by GTP addition measured after 20 mins by TEM analysis", "details": "dose 10.0 µg/ml, time 30.0 min", "procedure,_shortened": "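Recombinant S. aureus FtsZ (12 µM) preincubated 10 min at room temperature with compound in DMSO, in 50 mM Hepes-KOH pH 6.8. KCl 50 mM, MgCl2 5 mM and GTP 1 mM then added, 20 min at 37 °C. Samples placed on glow-discharged carbon grids, stained with 1% phosphotungstic acid, imaged by TEM.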"}, "[8]": {"target": "T1, Cell division protein FtsZ (Staphylococcus aureus)", "assay": "Inhibition of recombinant Staphylococcus aureus FtsZ-mediated GTPase activity preincubated for 10 mins followed by GTP addition measured after 30 mins by absorbance based assay", "details": "dose <= 35.0 µg/ml, time 40.0 min", "procedure,_shortened": "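S. aureus FtsZ (6 µM) preincubated 10 min at room temperature with a range of compound concentrations in 50 mM Hepes-KOH. KCl 300 mM, MgCl2 5 mM and GTP 1 mM then added, 30 min at 37 °C. Reaction quenched with Cytophos reagent for 10 min; released phosphate read at 620 nm.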"}, "[9]": {"assay": "Metabolic stability in rat liver microsomes assessed as compound remaining preincubated for 5 mins followed by NADPH addition measured immediately by LC/MS analysis", "type": "ADME, Microsome", "details": "read-out: Stability"}, "[10]": {"assay": "Metabolic stability in human liver microsomes assessed as compound remaining preincubated for 5 mins followed by NADPH addition measured after 45 mins by LC/MS analysis", "type": "ADME, Microsome", "details": "time 50 min, read-out: Stability", "procedure,_shortened": "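Liver microsomes (final protein 0.75 mg/mL) with compound in 100 mM phosphate buffer pH 7.4, preincubated 5 min at 37 °C. Reaction started with NADPH regeneration system, stopped at 5, 15, 30 and 45 min with acetonitrile containing internal standard. Percent remaining measured by LC/MS, with ketanserin as reference; variation given as RSD of area ratio.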"}, "[11]": {"assay": "Half life in ICR mouse at 1 mg/kg, iv measured for 0.08 to 24 hrs by LC-MS/MS analysis", "type": "ADME, organism-based", "details": "in vivo, time 0.08-24 hrs", "procedure,_shortened": "(§2)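 Male ICR mice, single intravenous dose formulated in 5% DMSO, 4% ethanol, 5% Cremophor EL, 86% water. Blood sampled at 5, 15, 30 min, 1, 2, 4, 8 and 24 h; plasma stored at -20 °C. Compound quantified by LC-MS/MS, with parameters from non-compartmental analysis.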"}, "[12]": {"assay": "Tmax in ICR mouse at 1 mg/kg, iv measured for 0.08 to 24 hrs by LC-MS/MS analysis", "type": "ADME, organism-based", "details": "in vivo, time 0.08-24 hrs", "procedure,_shortened": "as §2"}, "[13]": {"assay": "Cmax in ICR mouse at 1 mg/kg, iv measured for 0.08 to 24 hrs by LC-MS/MS analysis", "type": "ADME, organism-based", "design": "time upper 24 hrs, dose 1 mg/kg, time lower 0.08 hrs, route iv", "details": "in vivo", "procedure,_shortened": "as §2"}, "[14]": {"assay": "AUC (0 to t) in ICR mouse at 1 mg/kg, iv measured for 0.08 to 24 hrs by LC-MS/MS analysis", "type": "ADME, organism-based", "design": "time 0.08-24 hrs, dose 1 mg/kg, route iv", "details": "in vivo", "procedure,_shortened": "as §2"}, "[15]": {"assay": "Clearance in ICR mouse at 1 mg/kg, iv measured for 0.08 to 24 hrs by LC-MS/MS analysis", "type": "ADME, organism-based", "details": "in vivo, time 0.08-24 hrs", "procedure,_shortened": "as §2"}, "[16]": {"assay": "Cmax in ICR mouse at 5 mg/kg, po measured for 0.25 to 24 hrs by LC-MS/MS analysis", "type": "ADME, organism-based", "design": "time upper 24 hrs, dose 5 mg/kg, time lower 0.25 hrs, route po", "details": "in vivo", "procedure,_shortened": "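Male ICR mice dosed orally with a solution of 5% DMSO, 4% ethanol, 5% Cremophor EL and 86% water. Blood collected at 15, 30 min, 1, 2, 4, 6, 8 and 24 h; plasma stored at -20 °C. Plasma levels measured by LC-MS/MS; parameters by non-compartmental analysis, with bioavailability relative to the 1 mg/kg iv dose.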"}}, "note": "Activity calls are given as the source filed them. No cut-off for these calls is given here."}
{"smiles": "Cc1cc(Cl)ccc1-c1cccc(COc2ccc(F)c(C(N)=O)c2F)c1", "values": [{"measurement": "MIC", "setting": "[1]", "value": 0.008, "unit": "µg/mL"}, {"measurement": "MIC", "setting": "[2]", "value": 0.016, "unit": "µg/mL"}, {"measurement": "MIC", "setting": "[3]", "value": 0.06, "unit": "µg/mL"}, {"measurement": "Selectivity ratio", "setting": "[4]", "value": 2}, {"measurement": "MBC", "setting": "[5]", "value": 0.063, "unit": "µg/mL"}, {"measurement": "fold change (FC)", "setting": "[6]", "value": 4}, {"measurement": "inhibition", "setting": "[7]", "value": "Active"}, {"measurement": "inhibition", "setting": "[8]", "value": "Active"}, {"measurement": "remaining at 0 min", "setting": "[9]", "value": 100, "unit": "%"}, {"measurement": "remaining at 0.75 h", "setting": "[10]", "value": 75, "unit": "%"}, {"measurement": "t1/2", "setting": "[11]", "value": 16.8, "unit": "min"}, {"measurement": "Tmax", "setting": "[12]", "value": 4.98, "unit": "min"}, {"measurement": "Cmax", "setting": "[13]", "value": 480, "unit": "ng/mL"}, {"measurement": "AUC(0-t)", "setting": "[14]", "value": 178, "unit": "ng·h/mL"}, {"measurement": "CL", "setting": "[15]", "value": 94.713, "unit": "mL/min/kg"}, {"measurement": "Cmax", "setting": "[16]", "value": 429, "unit": "ng/mL"}]}
